Test results published in publication PMC2899701 (Lipids, 2009).
≈ marks a conversion by molar mass, not a printed value. Where two headings read alike, the source gives them in different places.

Columns and labels:
[1] = tested on: Murine macrophages (RAW 264.7); assay: Toxicity to murine macrophages; type: cell-based; settings: for IC50: RAW264.7, 48 h, read-out: Murine macrophages IC50; for Murine macrophages IC50: RAW 264.7, 48 h incubation, alamarBlue
Summary of the method: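 RAW 264.7 murine macrophages grown at 37 °C in RPMI 1640 with 10% FCS, penicillin (50 U/ml) and streptomycin (50 µg/ml). Cells exposed 48 h to a range of test compound concentrations (0.3 to 100 µg/ml, DMSO vehicle). Viability read with alamarBlue dye per manufacturer's protocol; IC50 derived from concentration series.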

[2] = tested on: L. donovani promastigotes; type: cell-based, Leishmania donovani (MHOM/ET67/L82 strain); settings: for Therapeutic index IC50/EC50: IC50 murine macrophages / EC50 L. donovani promastigotes; for EC50: 48 h, read-out: L. donovani promastigotes EC50; for L. donovani promastigotes EC50: 48 h incubation, fatty acids in DMSO 0.6 to 25 μg/ml; for Effectiveness towards L. donovani (in words): promastigotes
Summary of the method: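 L. donovani MHOM/ET67/L82 promastigotes propagated in defined medium 199 with 10% heat-inactivated FCS, penicillin (50 U/ml) and streptomycin (50 µg/ml). Cultures given test fatty acids in DMSO over 0.6 to 25 µg/ml for 48 h. Cell population counted by Coulter counter; IC50/EC50 derived from the concentration series.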

[3] = target: leishmania DNA topoisomerase IB (LdTopIB) (Leishmania donovani, UniProt A0A3Q8IHS4+Q8WQM6); assay: DNA relaxation assay with recombinant LdTopIB; type: biochemical; settings: concentrations as high as 1mM (gel not shown)
[4] = tested on: L. donovani promastigotes; settings: at levels of 100 μg/mL; cited from earlier work
[5] = tested on: L. donovani promastigotes; settings: cited from earlier work

CCCCCCCCCCC#CCCCCC(=O)O [Compound 1a, 6-Heptadecynoic acid]
IC50 ([1]; Mus musculus): 5.66 ± 0.92 µg/mL (≈ 21.2 µM)
Therapeutic index IC50/EC50 [2]: 0.85
EC50 ([2]; Leishmania donovani): 6.67 ± 1.42 µg/mL (≈ 25 µM)

CCCCCCCCCCCCCC#CCCCCC(=O)O [Compound 1b, 6-Icosynoic acid]
IC50 ([1]; Mus musculus): 5.35 ± 2.14 µg/mL (≈ 17.3 µM)
Therapeutic index IC50/EC50 [2]: 4.82
EC50 ([2]; Leishmania donovani): 1.11 ± 0.28 µg/mL (≈ 3.6 µM)

CCCCCCCCCC/C=C\CCCCC(=O)O [Compound 6a, (6Z)-Heptadecenoic acid]
Murine macrophages IC50 [1]: 11.86 ± 1.63 µg/mL
L. donovani promastigotes EC50 [2]: > 25 µg/mL

CCCCCCCCCCCCC/C=C\CCCCC(=O)O [Compound 6b, (6Z)-Icosenoic acid]
Murine macrophages IC50 [1]: 28.20 ± 7.54 µg/mL
L. donovani promastigotes EC50 [2]: 5.67 ± 1.07 µg/mL
L. donovani promastigotes EC50 ([2]; listed as (6Z)-icosenoic acid): 5 to 6 µg/mL
Therapeutic index IC50/EC50 [2]: 4.97

CCCCCCCCCCCCCCCCC(=O)O [Heptadecanoic (17:0), n-heptadecanoic acid]
Murine macrophages IC50 [1]: 14.18 ± 7.48 µg/mL
Inhibition of the LdTOPIB enzyme (in words) [3]: did not inhibit the enzyme
L. donovani promastigotes EC50 [2]: > 25 µg/mL
Effectiveness towards L. donovani (in words) [2]: not effective

CCCCCCCCCCCCCCCCCCCC(=O)O [Icosanoic (20:0), n-icosanoic acid]
Murine macrophages IC50 [1]: 21.93 ± 2.61 µg/mL
Inhibition of the LdTOPIB enzyme (in words) [3]: did not inhibit the enzyme
L. donovani promastigotes EC50 [2]: > 25 µg/mL
Effectiveness towards L. donovani (in words) [2]: not effective

CCCCCCCCCCCCCCCCOP(=O)([O-])OCC[N+](C)(C)C [miltefosine]
EC50 ([1]; Mus musculus, RAW264.7, read-out: EC50 against murine macrophages): 1950 nM
IC50 ([2]; Leishmania donovani, read-out: IC50 against L. donovani): 790 nM

CCCCCCCCCC(=O)O [n-Decanoic acid]
Inhibition of the motility of L. donovani promastigotes (in words) [4]: inhibited the motility
MIC against L. donovani promastigotes [5]: 1390 µM (≈ 239 µg/mL)

CCCCCCCCCCCC(=O)O [n-dodecanoic, n-dodecanoic acid]
Inhibition of the motility of L. donovani promastigotes (in words) [4]: inhibited the motility

CCCCCCCCCCCCCCCC(=O)O [n-hexadecanoic acids, n-hexadecanoic acid]
Inhibition of the motility of L. donovani promastigotes (in words) [4]: inhibited the motility

CCCCCCCCCCCCCCCCCC(=O)O [octadecanoic acid]
MIC against L. donovani promastigotes [5]: 180 µM (≈ 51.2 µg/mL)

CCCCCCCC/C=C\CCCCCCCC(=O)O [oleic acid]
Inhibition of the motility of L. donovani promastigotes (in words) [4]: had no effect
MIC against L. donovani promastigotes [5]: 90 µM (≈ 25.4 µg/mL)
